Test [1] relates to Escherichia coli. The test can be described thus: Antibacterial activity against Escherichia coli ATCC 25922 at < 256 ug/mL after 18 to 24 hrs by CA-SFM and NCCLS-based broth microdilution method. The format is functional, organism-based. (In broth dilution the organism is exposed to a series of concentrations in liquid medium.)
Test [2] relates to Staphylococcus aureus. The test can be described thus: Antibacterial activity against Staphylococcus aureus ATCC 25923 at < 256 ug/mL after 18 to 24 hrs by CA-SFM and NCCLS-based broth microdilution method. In kind it is functional, organism-based.
For test [3], the system named is Staphylococcus aureus. In words: Antibacterial activity against Staphylococcus aureus ATCC 29213 at < 256 ug/mL after 18 to 24 hrs by CA-SFM and NCCLS-based broth microdilution method. In kind it is functional, organism-based.
In test [4] the test system is Enterococcus faecalis. In words: Antibacterial activity against Enterococcus faecalis ATCC 29212 at < 256 ug/mL after 18 to 24 hrs by CA-SFM and NCCLS-based broth microdilution method. The format is functional, organism-based.
The test system of test [5] is Pseudomonas aeruginosa. In words: Antibacterial activity against Pseudomonas aeruginosa ATCC 27853 at < 256 ug/mL after 18 to 24 hrs by CA-SFM and NCCLS-based broth microdilution method. The format is functional, organism-based.
In test [6] the test system is Escherichia coli. The test can be described thus: Antibacterial activity against Escherichia coli ATCC 25922 after 18 to 24 hrs by CA-SFM and NCCLS-based broth microdilution method. In kind it is functional. An outline of the steps:
(§1)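 MIC determined in liquid phase by broth microdilution in U-bottom 96-well plates. Bacteria were grown in Mueller-Hinton broth or agar, and isolate purity was checked at each test by colony morphology and Gram stain. The final inoculum was 1×10^5 CFU/mL, with a series of drug concentrations added. Plates were incubated 18–24 h at 35 °C, and growth was read by absorbance at 540 nm. MIC is expressed in µmol/L and µg/mL.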

Test [7] concerns Staphylococcus aureus. The test can be described thus: Antibacterial activity against Staphylococcus aureus ATCC 25923 after 18 to 24 hrs by CA-SFM and NCCLS-based broth microdilution method. The format is functional. An outline of the steps: as §1
In test [8] the test system is Staphylococcus aureus. The test can be described thus: Antibacterial activity against Staphylococcus aureus ATCC 29213 after 18 to 24 hrs by CA-SFM and NCCLS-based broth microdilution method. In kind it is functional. Summed up: as §1
Test [9] has as its system Enterococcus faecalis. In words: Antibacterial activity against Enterococcus faecalis ATCC 29212 after 18 to 24 hrs by CA-SFM and NCCLS-based broth microdilution method. In kind it is functional. An outline of the steps:
as §1

In test [10] the test system is Pseudomonas aeruginosa. The test can be described thus: Antibacterial activity against Pseudomonas aeruginosa ATCC 27853 after 18 to 24 hrs by CA-SFM and NCCLS-based broth microdilution method. In kind it is functional. An outline of the steps:
as §1

The structures appear in SMILES notation. In brackets after ≈: the same amount, converted by molar mass. Activity calls are given as the source filed them. The rule behind the calls is not given here. Some results are limits rather than exact numbers.

As usually defined, the MIC is the lowest concentration found to suppress growth. A higher MIC goes with a need for much substance.

In the case of `O=C([O-])C(F)(F)F.[Na+]`, the result in the test on Escherichia coli [1], in the test on Staphylococcus aureus [2], with Staphylococcus aureus [3], with Enterococcus faecalis [4] and in the test on Pseudomonas aeruginosa [5] was inactive.

Consider `NCCc1cc2c(O)c(c1)Cc1cc(CCN)cc(c1O)Cc1cc(CCN)cc(c1OCCCO)Cc1cc(CCN)cc(c1O)C2`, for which the MIC in the test with Escherichia coli [6] is 110 µM (≈ 72 µg/mL); with Staphylococcus aureus [7], 220 µM (≈ 144 µg/mL); in the test with Staphylococcus aureus [8], 220 µM (≈ 144 µg/mL); in the test on Enterococcus faecalis [9], greater than 220 µM; against Pseudomonas aeruginosa [10], 220 µM (≈ 144 µg/mL).

On to `CCn1cc(C(=O)OCCCOc2c3cc(CCN)cc2Cc2cc(CCN)cc(c2O)Cc2cc(CCN)cc(c2O)Cc2cc(CCN)cc(c2O)C3)c(=O)c2ccc(C)nc21`, for which the MIC amounted to 25 µM (≈ 21.7 µg/mL) in the test on Escherichia coli [6]; 50 µM (≈ 43.5 µg/mL) against Staphylococcus aureus [7]; 50 µM (≈ 43.5 µg/mL) in the test on Staphylococcus aureus [8]; 100 µM (≈ 86.9 µg/mL) with Enterococcus faecalis [9]; 100 µM (≈ 86.9 µg/mL) in the test with Pseudomonas aeruginosa [10].

Take `CCn1cc(C(=O)O)c(=O)c2ccc(C)nc21` [NALIDIXIC ACID]: the MIC in the test on Escherichia coli [6] is 100 µM (≈ 23.2 µg/mL); with Staphylococcus aureus [7] it was 200 µM (≈ 46.4 µg/mL); with Staphylococcus aureus [8], 200 µM (≈ 46.4 µg/mL); in the test on Enterococcus faecalis [9], 200 µM (≈ 46.4 µg/mL); against Pseudomonas aeruginosa [10] it was 200 µM (≈ 46.4 µg/mL).

These data come from ChEMBL document CHEMBL1151908, “Towards calixarene-based prodrugs: Drug release and antibacterial behaviour of a water-soluble nalidixic acid/calix[4]arene ester adduct” (Bioorg Med Chem Lett, 2009).
